Assay outcomes from PubChem.
Only some compounds are listed: those with a hit (about 4.1% of all), similar ones and a draw of the others.
H9c2 TAG inh = inhibitors of triacylglycerol accumulation | AID 651582 | H9c2 cells, Nile Red lipid (TAG) fluorescence; cells loaded with 200 µM oleic acid | inhibition, % at 12.5 µM | 230,000 tested, 0.66% active;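 active = pattern-corrected inhibition of lipid staining of at least 50% with the nuclear-stain viability signal not falling by more than 50%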;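 note: 0% = DMSO wells and 100% = triacsin C control wells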
Efflux pump mplx = blocks antifungal efflux pumps in multiplex yeast assay. S. cerevisiae Candida pump triplex, Nile Red efflux. inhibition, % at 10 µM. 330,000 tested, 0.44% active. AID 485275;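 active = plate passing quality check with inhibition over a set limit, or well fluorescence over plate mean plus 4 SD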;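 note: Nile Red retained in pooled yeast measured as flow cytometry median fluorescence; 0% = buffer negative control and 100% = Enniatin B positive control; higher means more Nile Red kept so more efflux inhibition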
SMARCA2 act = activators of SMARCA2 function | 370,000 tested, 1% active | activation, % at 9.1 µM | MG213 cells, MMTV-luciferase reporter, dexamethasone, overnight; in the data active = activation above about 7.8%;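 note: 0% = vehicle wells and 100% = reference activator wells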
AHR activator = human AHR activation; AHR-responsive luciferase reporter cells, luminescence; P35869; AID 2796; activation, % at 5 µM; 320,000 tested, 2.5% active; in the data active = activation above about 47%;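 note: 0% = vehicle wells and 100% = reference agonist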
Target sequence (P35869 whole entry, looked up): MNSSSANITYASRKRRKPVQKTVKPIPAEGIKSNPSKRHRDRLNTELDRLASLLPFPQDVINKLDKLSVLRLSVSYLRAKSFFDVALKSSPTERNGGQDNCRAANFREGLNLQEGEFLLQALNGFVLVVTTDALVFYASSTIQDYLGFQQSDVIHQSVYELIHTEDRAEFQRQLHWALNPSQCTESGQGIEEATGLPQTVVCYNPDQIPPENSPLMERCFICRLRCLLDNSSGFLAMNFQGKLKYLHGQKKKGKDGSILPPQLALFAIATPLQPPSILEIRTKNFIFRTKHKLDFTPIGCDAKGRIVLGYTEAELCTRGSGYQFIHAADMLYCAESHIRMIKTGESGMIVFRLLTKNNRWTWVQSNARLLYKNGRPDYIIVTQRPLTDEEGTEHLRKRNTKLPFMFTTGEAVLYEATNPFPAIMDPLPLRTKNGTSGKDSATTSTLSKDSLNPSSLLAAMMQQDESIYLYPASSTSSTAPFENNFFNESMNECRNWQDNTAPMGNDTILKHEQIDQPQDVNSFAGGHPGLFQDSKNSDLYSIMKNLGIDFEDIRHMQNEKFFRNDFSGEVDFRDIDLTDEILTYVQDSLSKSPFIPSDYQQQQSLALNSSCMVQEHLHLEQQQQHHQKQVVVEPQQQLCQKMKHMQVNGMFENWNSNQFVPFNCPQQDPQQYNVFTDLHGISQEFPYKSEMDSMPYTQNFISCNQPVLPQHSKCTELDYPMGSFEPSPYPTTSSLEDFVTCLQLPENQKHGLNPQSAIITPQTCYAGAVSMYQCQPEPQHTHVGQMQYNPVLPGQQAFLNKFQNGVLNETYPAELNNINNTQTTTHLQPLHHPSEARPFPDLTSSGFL
TbMetRS inhib = blocks T. brucei methionyl-tRNA synthetase activity; purified T. brucei MetRS, ATP depletion, Kinase-Glo luminescence; inhibition, % at 11.9 µM; 360,000 tested, 0.4% active; AID 624268;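 active = inhibition above a per-plate cutoff of the control wells' mean inhibition plus 3 SD, cut at about 5.5% in these data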;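 note: 0% = DMSO wells median and 100% = median of wells with control inhibitor compound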
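Dosing: 11.9 µM compound single dose, 0.9% DMSO; Assay system: purified T. brucei MetRS enzyme; Measured by: Kinase-Glo luciferase luminescence reporting remaining unconsumed ATP; Schedule: 15 min plus 2 h at 25 °C.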
SMARCA2 conf = SMARCA2 activation, confirmation screen; 3,500 tested, 30% active; MG213 cells, MMTV-luciferase with dexamethasone, luminescence, overnight; MG213 cells expressing E1A, Rb sequestered; DMSO wells 0%, reference activator 100%; activation, % at 9.1 µM; AID 652260; shares compounds with SMARCA2 act;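 active = activation above its plate's cutoff, the mean activation of tested wells plus 3 SD, cut at about 7.9% in these data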
VP16 Luc act = GAL4-VP16 reporter activation counter-screen | HEK293 GAL4-VP16 pG5luc reporter, luciferase luminescence; scaled: DMSO wells 0%, SAHA wells 100% | 3,500 tested, 41% active | shares compounds with SMARCA2 act | activation, % at 9.1 µM;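 active = activation above the solvent-only control well mean plus 3 SD, averaged across control plates, cut at about 5.2% in these data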
An asterisk follows results filed as active; . = not tested or not shown.

SMILES | H9c2 TAG inh | Efflux pump mplx | SMARCA2 act | AHR activator | TbMetRS inhib | SMARCA2 conf | VP16 Luc act
COC(=O)c1ccccc1NC(=O)C/C(C)=N/NC(=O)Cc1ccc(Cl)cc1 | . | 0.6 | -2.5 | 3.1 | 0.1 | . | .
O=c1[nH]c2ccccc2nc1-c1cccs1 | -3.6 | 0.1 | 8.2* | 30.7 | -1.2 | 8.6* | 4.4
CCCCN(C)c1nc(C)nc2c1nnn2Cc1ccccc1 | . | . | -2.2 | . | . | . | .
Cc1ccc2oc(C(=O)Nc3cc(C)on3)c(C)c2c1 | 1.4 | 0.2 | 9.4* | 29.6 | -0.4 | 8.2* | 8.0*
CCOc1ccc(-c2csc(NNC3=NCCCCC3)n2)cc1 | . | -0.2 | -1.4 | 18.5 | -0.3 | . | .
COCCSc1ncccc1-c1nc2ccccc2[nH]1 | . | . | -1.2 | . | . | . | .
Cc1cc(C)c2c(N)c3ccccc3nc2n1 | 54.9* | 0.1 | 19.1* | 23.0 | 0.2 | 29.7* | -1.2
COCCn1c(/C=C/c2ccccc2)nc2ccccc21 | -0.2 | 0.1 | 9.2* | 5.6 | -1.5 | 6.5 | 13.4*
NC(=O)c1ncn([C@@H]2O[C@H](CNCc3cc(Br)ccc3OCc3ccccc3)[C@@H](O)[C@H]2O)n1 | 5.3 | . | 15.6* | . | -0.9 | -5.3 | 0.3
C=CCS/C(N)=N\N=C\c1c(O)ccc2ccccc12 | -8.4 | 0.1 | 11.7* | 56.2* | -0.5 | 12.3* | 8.7*
CCc1cccc2c(C(=O)COC(=O)c3c(C)noc3C)c[nH]c12 | . | 0.0 | 8.6* | 1.4 | -0.5 | 3.8 | 0.4
CC(=O)c1cc(-c2ccc([N+](=O)[O-])cc2)c(=O)n2c1CCC2 | . | . | -0.7 | . | . | . | .
Nc1nc(COc2ccc(Cl)cc2)cs1 | 20.0 | -0.2 | 10.2* | -3.1 | -0.6 | 4.5 | 4.2
N#Cc1cccc(NC(=O)OCCCN2CCC3(CCCCC3)C2=O)c1 | . | . | -4.1 | . | . | . | .
CC(=O)c1c(C)[nH]c(C(=O)CSc2nnc(-c3cccs3)n2Cc2ccccc2)c1C | . | 0.2 | -4.6 | 6.8 | -0.6 | . | .
S=C(c1ccc(-c2ccc(Br)cc2)o1)N1CCCCC1 | -7.7 | -0.1 | 8.1* | 27.0 | -0.6 | 15.6* | 8.3*
Cc1cc(C)nc(N2CCC(C(=O)N(C)CCc3ccccn3)CC2)n1 | . | . | 3.7 | . | . | . | .
COc1nc(-c2ccccc2)nnc1-c1ccccc1 | -2.9 | . | 10.5* | . | -0.9 | 7.2 | 12.8*
O=C1Nc2ccccc2CCc2ccccc21 | -10.7 | -0.1 | 1.2 | -1.4 | -0.1 | . | .
Cc1[nH]nc2c1C(c1ccccc1)N(c1ccccc1)C2=O (stereo not drawn) | . | . | 2.6 | . | . | . | .
Cc1n[nH]c(=S)n1/N=C/c1ccc(OCc2ccc(Cl)cc2Cl)cc1 | . | 0.2 | 12.7* | 5.5 | 0.0 | 0.1 | 2.6
Cc1ccc(CNC(=O)CCS(=O)(=O)c2ccc(C)cc2)cc1 | 5.0 | 0.0 | 10.2* | 0.0 | -0.5 | -0.8 | 0.1
COc1ccccc1NC(=O)C/C(C)=N/NC(=O)c1ccccn1 | . | 0.1 | 11.9* | 11.9 | -0.8 | -1.1 | 3.5
COc1ccc(/C=C/c2nc(S(=O)(=O)c3ccccc3)c(N(C)C)o2)cc1 | . | 0.6 | 9.6* | 0.3 | -0.5 | -4.9 | -1.6
O=c1c2ccccc2nc(COc2ccccc2)n1/N=C/c1ccc(O)cc1O | 36.1 | 0.2 | -3.3 | 0.7 | 0.0 | . | .
SMILES | H9c2 TAG inh | Efflux pump mplx | SMARCA2 act | AHR activator | TbMetRS inhib | SMARCA2 conf | VP16 Luc act
CCC(=O)N[C@@H]1C[C@@H]2O[C@@H](CO)CC[C@@H]2O[C@@H]1CCc1ccc(-c2cccc(OC)c2)cc1 | . | . | -2.6 | . | . | . | .
CCN(Cc1cn(Cc2ccccc2)nn1)S(=O)(=O)c1ccc(N2CCCC2)cc1Br | . | . | -5.8 | . | . | . | .
Cc1ccc(C)c(S(=O)(=O)N2CCN(c3nc(CN4CCOCC4)nc4sc(C)c(C)c34)CC2)c1 | -12.4 | 0.0 | 9.1* | 0.3 | -0.5 | -0.4 | -0.1
CC1(C(=O)OCC(=O)NCc2ccc(Cl)cc2)CC1(Cl)Cl (stereo not drawn) | -3.6 | 0.0 | 8.6* | -0.1 | 0.6 | -1.9 | -0.5
O=S1(=O)CC=C(CSc2nc3ccccc3[nH]2)C1 | 5.6 | -0.2 | 0.2 | -0.1 | -0.4 | . | .
O=C(NC(=S)N1CCCCC1)C12CC3CC(CC(C3)C1)C2 | -8.4 | -0.1 | -0.2 | 1.9 | 0.4 | . | .
CC(=O)C1=C(C)N(Cc2ccc(F)cc2)C(=S)NC1c1cccc(Cl)c1 (stereo not drawn) | . | . | -0.7 | . | . | . | .
CCc1ccc(OCC(=O)Nc2ncn[nH]2)cc1 | -7.7 | 0.0 | 8.1* | -7.0 | -0.3 | 11.4* | 8.7*
Cc1c(/C=C/C(=O)c2ccc(O)cc2)cnn1C | . | 0.2 | 8.0* | 3.4 | -0.1 | 13.8* | 6.9*
CC(=O)Nc1ccc2sn(-c3ccccc3)c(=O)c2c1 | 18.6 | . | 17.3* | . | -0.2 | 8.8* | 0.9
Cc1cc(NCCN2CCOCC2)c2ccc3ccccc3c2n1 | . | -0.1 | 11.2* | 24.5 | -0.2 | 21.4* | 3.0
COc1cc(/C=N/NC(=O)c2cc(-c3c(C)nn(-c4ccccc4)c3C)n[nH]2)ccc1O | . | -0.1 | 12.1* | 43.2 | -0.1 | 15.7* | 11.6*
O=C(CSc1nnc(-c2ccccc2)n1-c1ccc(Cl)cc1)c1ccccc1Br | . | . | 2.1 | . | . | . | .
COc1ccc(C2C(C#N)=C(N)N(c3cccnc3)C3=C2C(=O)CC(C)(C)C3)cc1OC (stereo not drawn) | . | 0.2 | 9.2* | -0.4 | 0.8 | 1.3 | 1.9
Cc1cc(C(=O)Nc2cnc3ccccc3c2)ccc1[N+](=O)[O-] | . | -0.1 | 9.3* | 4.9 | -0.3 | 5.1 | 8.5*
O=S1(=O)C[C@H](N2CCN(CCO)CC2)[C@@H](COCc2ccccc2)N1 | . | . | 8.1* | . | 0.5 | -3.5 | 2.7
c1ccc2nc3c(ccc4ccccc43)cc2c1 | 4.4 | . | 14.6* | . | -0.3 | 4.6 | 7.7*
Cc1ccc(NC(=O)CN2CCN(c3nc(-c4ccccc4)cs3)CC2)cc1C | . | . | 4.6 | . | . | . | .
CCOC(=O)CC[C@@]1(C(=O)OCC)C[C@@H](CC(=O)NCCc2ccccc2OC)C(=O)N2CCCC=C21 | . | . | -4.2 | . | . | . | .
CCCn1nnnc1NC(=O)c1ccc(C)cc1Cl | . | 0.1 | 8.0* | 2.6 | -0.5 | -1.2 | 0.0
O=C(CCc1ccccc1)N[C@H]1[C@H](O)CCC[C@]12C(=O)N(Cc1ccccc1)c1ccccc12 | . | . | -2.1 | . | . | . | .
C#CCNC(=O)C[C@H]1C[C@@]2(C(=O)OC)C(=C[C@H](C3CCCC3)O[C@@H]2C)N(CCCCCCCC)C1=O | . | . | -7.5 | . | . | . | .
COC(=O)C1=C(C)N(Cc2ccc(C(F)(F)F)cc2)C(=NCc2ccc(C(F)(F)F)cc2)NC1c1ccc(F)cc1 (stereo not drawn) | . | . | -6.8 | . | . | . | .
